Results taken from paper PMC6528680 (Journal of natural products, 2019).
Where two headings read alike, the source gives them in different places. Marks after values point to notes of the source that are not given here.

Key:
[1] = molecular target: T1, recombinant human GUSB (Homo sapiens, UniProt P08236); experiment: GUSB-specificity of substrate deconjugation; type: biochemical; details: 37°C, 50 mM sodium acetate buffer pH 5
T1 sequence (P08236 23-651): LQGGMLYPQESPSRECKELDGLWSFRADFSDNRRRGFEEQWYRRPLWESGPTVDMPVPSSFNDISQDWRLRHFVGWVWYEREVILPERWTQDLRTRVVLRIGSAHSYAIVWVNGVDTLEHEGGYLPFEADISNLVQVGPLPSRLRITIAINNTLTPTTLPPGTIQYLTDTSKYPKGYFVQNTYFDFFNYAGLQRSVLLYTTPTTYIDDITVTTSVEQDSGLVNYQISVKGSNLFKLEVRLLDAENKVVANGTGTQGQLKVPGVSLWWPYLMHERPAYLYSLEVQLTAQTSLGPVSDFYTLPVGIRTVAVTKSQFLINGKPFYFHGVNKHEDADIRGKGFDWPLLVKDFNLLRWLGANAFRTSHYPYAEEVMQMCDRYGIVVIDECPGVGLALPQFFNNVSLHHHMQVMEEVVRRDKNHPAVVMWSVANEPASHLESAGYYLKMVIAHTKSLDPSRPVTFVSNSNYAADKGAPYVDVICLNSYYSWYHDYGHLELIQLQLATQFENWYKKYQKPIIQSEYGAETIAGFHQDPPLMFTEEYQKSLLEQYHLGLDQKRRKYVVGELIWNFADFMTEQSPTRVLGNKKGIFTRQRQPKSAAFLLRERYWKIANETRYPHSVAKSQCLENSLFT
Procedure, shortened: (§1)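 Recombinant human GUSB, HPSE or KL, normalized to molarity, was incubated 30–60 min at 37°C in 50 mM sodium acetate pH 5 with 4-methylumbelliferyl-glucuronide or phenolphthalein-glucuronide at above-Km concentrations. Reactions were quenched. Product was quantified against 4-MU or phenolphthalein standard curves by fluorescence (Ex 360/Em 470 nm) or absorbance at 540 nm. Rates are given as nmol product per enzyme amount per min.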

[2] = molecular target: T2, recombinant human KL (Homo sapiens, UniProt Q9UEF7); experiment: GUSB-specificity of substrate deconjugation; type: biochemical; details: 37°C, 50 mM sodium acetate buffer pH 5
T2 sequence (Q9UEF7 34-1012): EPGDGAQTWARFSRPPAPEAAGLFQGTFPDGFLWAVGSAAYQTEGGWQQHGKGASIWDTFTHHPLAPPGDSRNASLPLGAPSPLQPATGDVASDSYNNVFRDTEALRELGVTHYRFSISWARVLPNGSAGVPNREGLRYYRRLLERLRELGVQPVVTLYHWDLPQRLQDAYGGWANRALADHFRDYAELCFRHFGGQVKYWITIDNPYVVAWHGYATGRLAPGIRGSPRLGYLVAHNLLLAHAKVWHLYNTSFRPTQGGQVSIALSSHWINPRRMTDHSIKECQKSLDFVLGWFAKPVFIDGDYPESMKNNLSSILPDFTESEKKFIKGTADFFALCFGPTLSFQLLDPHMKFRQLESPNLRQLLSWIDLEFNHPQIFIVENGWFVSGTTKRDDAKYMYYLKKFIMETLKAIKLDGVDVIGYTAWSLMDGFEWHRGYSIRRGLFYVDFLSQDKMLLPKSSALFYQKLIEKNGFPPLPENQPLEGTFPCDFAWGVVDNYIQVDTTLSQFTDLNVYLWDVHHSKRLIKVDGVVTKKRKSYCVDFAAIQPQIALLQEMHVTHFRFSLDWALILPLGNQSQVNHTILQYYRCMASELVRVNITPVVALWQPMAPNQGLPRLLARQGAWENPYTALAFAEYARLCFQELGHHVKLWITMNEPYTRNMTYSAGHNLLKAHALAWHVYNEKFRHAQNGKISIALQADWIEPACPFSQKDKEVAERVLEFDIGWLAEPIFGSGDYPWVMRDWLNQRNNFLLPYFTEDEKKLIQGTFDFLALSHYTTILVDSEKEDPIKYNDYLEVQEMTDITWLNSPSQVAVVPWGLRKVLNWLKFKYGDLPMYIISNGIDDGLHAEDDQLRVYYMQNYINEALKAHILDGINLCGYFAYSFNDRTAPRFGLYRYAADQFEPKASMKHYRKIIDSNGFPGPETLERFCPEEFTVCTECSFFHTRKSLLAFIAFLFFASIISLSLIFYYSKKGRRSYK
Procedure, shortened: as §1

[3] = molecular target: T3, recombinant human HPSE (Homo sapiens, UniProt Q9Y251); experiment: GUSB-specificity of substrate deconjugation; type: biochemical; details: 37°C, 50 mM sodium acetate buffer pH 5
T3 sequence (Q9Y251 158-543 limits assumed): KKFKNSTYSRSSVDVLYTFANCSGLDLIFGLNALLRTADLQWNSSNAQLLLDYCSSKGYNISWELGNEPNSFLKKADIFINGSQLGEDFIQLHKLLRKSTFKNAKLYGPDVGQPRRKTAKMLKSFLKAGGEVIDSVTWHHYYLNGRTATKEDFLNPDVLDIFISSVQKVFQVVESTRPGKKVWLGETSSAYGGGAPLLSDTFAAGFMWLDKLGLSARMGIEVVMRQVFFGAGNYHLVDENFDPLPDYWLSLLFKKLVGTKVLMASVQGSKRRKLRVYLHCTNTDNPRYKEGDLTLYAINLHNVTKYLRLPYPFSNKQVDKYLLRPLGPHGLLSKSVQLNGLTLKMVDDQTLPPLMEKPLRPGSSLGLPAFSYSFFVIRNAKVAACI
T3 sequence (Q9Y251 36-109 limits assumed): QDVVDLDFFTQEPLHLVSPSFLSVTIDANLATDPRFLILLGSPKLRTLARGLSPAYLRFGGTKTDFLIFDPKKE
Procedure, shortened: as §1

[4] = molecular target: T4, GUSB (Mus musculus, UniProt P12265); type: in vivo, C57BL/6J mice; details: SL 1 g/kg IP 1 h before oral curcumin 500 mg/kg
T4 sequence (P12265 23-648): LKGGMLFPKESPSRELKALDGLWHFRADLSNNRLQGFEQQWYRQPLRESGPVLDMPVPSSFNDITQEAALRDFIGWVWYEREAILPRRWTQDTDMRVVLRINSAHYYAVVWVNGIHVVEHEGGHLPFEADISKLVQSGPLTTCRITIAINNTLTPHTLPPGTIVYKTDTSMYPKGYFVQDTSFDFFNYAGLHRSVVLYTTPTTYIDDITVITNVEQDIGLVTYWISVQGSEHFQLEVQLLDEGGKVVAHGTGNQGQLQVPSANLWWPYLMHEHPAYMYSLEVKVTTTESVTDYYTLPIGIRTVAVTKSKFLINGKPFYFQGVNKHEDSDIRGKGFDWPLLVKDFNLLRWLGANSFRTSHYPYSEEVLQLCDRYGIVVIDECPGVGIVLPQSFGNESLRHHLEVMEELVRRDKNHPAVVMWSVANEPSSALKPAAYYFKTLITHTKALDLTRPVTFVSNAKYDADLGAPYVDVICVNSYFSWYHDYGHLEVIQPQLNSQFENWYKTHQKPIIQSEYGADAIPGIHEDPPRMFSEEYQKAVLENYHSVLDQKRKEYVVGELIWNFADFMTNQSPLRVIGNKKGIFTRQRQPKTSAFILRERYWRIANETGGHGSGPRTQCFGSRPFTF
Procedure, shortened: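 Mice were pretreated with saccharolactone (1 g/kg in saline, IP) 1 h before oral gavage of 500 mg/kg curcumin in DMSO. Serum (clotted 10 min RT, 8,000 g 10 min) and marrow were taken at 30 min. Marrow was resuspended in 50 mM sodium acetate pH 5 and held 2 h on ice. Aglycone curcumin and curcumin-glucuronide were measured by LC/MS after HLB extraction.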

[5] = molecular target: T4, GUSB; experiment: Ex vivo saccharolactone added to marrow suspensions from curcumin-treated mice; type: biochemical, C57BL/6J mice; details: 10 mM SL in sodium acetate buffer
Procedure, shortened: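 Female 4-week C57BL/6J mice were gavaged with 500 mg/kg oral curcumin in DMSO. Leg marrow was spun out (10,000 g, 15 s) at 30 min and resuspended in 50 mM sodium acetate pH 5 with or without 10 mM saccharolactone. It was held 2 h on ice, then supernatants were taken. Aglycone and glucuronide were quantified by LC/MS (HLB extraction, C18, SRM) as % of total curcumin. n=3–4/group.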

[6] = molecular target: T4, GUSB; type: biochemical, C57BL/6NJ mice; details: SL 10 mM, 10 μM curcumin-glucuronide, 2 h, 37°C
[7] = system: RAW 264.7 cells; experiment: RAW 264.7 cell viability; type: cell-based, murine; details: at approximately 3 μM; data not shown
[8] = type: in vivo; details: C57BL/6J mice
[9] = type: in vivo, mice (C57BL/6J, C3H/HeJ)
Procedure, shortened: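 Oral gavage of 500 mg/kg in DMSO to C57BL/6J and C3H/HeJ mice (n=3–4/group), with sampling at 30 min under isoflurane. Marrow pellets were suspended in 50 mM sodium acetate pH 5 for 2 h on ice and centrifuged. Serum was acidified to pH 5 with HCl before HLB extraction and LC/MS. Marrow concentrations were corrected to pellet volume, assuming density 1.06 g/ml. Mean ± SEM.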

[10] = type: in vivo, mice (C57BL/6J, C3H/HeJ, mps/mps)
Procedure, shortened: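 Test compound dosed IP at 100 mg/kg in DMSO to 15-week female BL/6J, female HeJ and male mps/mps mice (n=3–5/group). Blood and marrow were taken under isoflurane at 20 min. Marrow pellets were resuspended in 50 mM sodium acetate pH 5 and held 2 h on ice, then supernatants were kept. Serum was acidified to pH 5, and aglycone and glucuronide were measured by HLB solid-phase extraction and LC/MS. Mean ± SEM.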

Structure (SMILES): O=C1OC(c2ccc(O)cc2)(c2ccc(O[C@@H]3O[C@H](C(=O)O)[C@@H](O)[C@H](O)[C@H]3O)cc2)c2ccccc21 (stereo partly shown) [glucuronidated PheP, Phenolphthalein-glucuronide]
- Rate of cleavage by GUSB [1]: 23.5 nmol PheP/nmol enzyme/min
- Rate of cleavage by KL [2]: 1.0 nmol PheP/nmol enzyme/min
- Rate of cleavage by HPSE [3]: 0.14 nmol PheP/nmol enzyme/min

Structure (SMILES): O.O=C(O)[C@@H](O)[C@H]1OC(=O)[C@H](O)[C@H]1O [saccharolactone, D-Saccharic acid 1,4-lactone monohydrate]
- Aglycone curcumin levels in marrow suspensions after in vivo inhibitor treatment [4]: no longer detectable
- Effect on serum levels of aglycone curcumin ([4]; data not shown): unchanged
- Aglycone curcumin in marrow suspensions with inhibitor added ex vivo [5]: not detected
- Effect on deconjugation of GC in marrow-conditioned media [6]: inhibitable

Structure (SMILES): COc1cc(/C=C/C(=O)CC(=O)/C=C/c2ccc(O)c(OC)c2)ccc1O [aglycone curcumin, curcumin]
- Effect on RAW 264.7 cell viability [7]: did not alter
- Aglycone curcumin as share of total curcumin in serum ([8]; 30 min post oral dose, n=11): 0.24% ± 0.07%
- Aglycone curcumin as share of total curcumin in lyophilized whole bone marrow ([8]; post oral dose, n=8): 0.77% ± 0.21%
- Aglycone curcumin as share of total curcumin in perfusing serum ([9]; 30 min post oral dose, C57BL/6J): 0.1–0.2 % of total curcumin
- Concentration in serum ([9]; C3H/HeJ, 30 min after oral 500 mg/kg curcumin, mean (SEM)): nd (≤0.01) μM
- Absolute and relative amounts of marrow aglycone curcumin lower in HeJ vs BL/6J ([9]; oral 500 mg/kg curcumin, 30 min): 59–65%
- Aglycone curcumin as share of circulating total curcumin ([10]; BL/6J serum, IP curcumin): < 4%
- Aglycone curcumin as share of total in ex vivo bone marrow suspensions ([10]; BL/6J, IP curcumin): 51 % of total
- Bone marrow aglycone curcumin (% of total curcumin) lower vs BL/6J ([10]; HeJ mice, IP curcumin): 73%
- Bone marrow aglycone curcumin (% of total curcumin) decrease vs BL/6J ([10]; mps/mps mice, IP curcumin): 88%
- Increase of circulating curcumin concentrations vs BL/6J ([10]; mps/mps mice, IP curcumin): 3.2 fold
- Concentration in serum ([10]; mps/mps, 20 min after IP 100 mg/kg curcumin, mean (SEM)): 22.8 (6.9)^a,b μM

Structure (SMILES): Cc1cc(=O)oc2cc(O[C@@H]3O[C@H](C(=O)O)[C@@H](O)[C@H](O)[C@H]3O)ccc12 [glucuronidated 4-MU, 4-methylumbelliferyl-glucuronide]
- Rate of cleavage by GUSB [1]: 2.64 nmol 4-MU/pmol enzyme/min
- Rate of cleavage by KL ([2]; without effect): < 0.007 nmol 4-MU/nmol enzyme/min
- Rate of cleavage by HPSE ([3]; without effect): < 0.007 nmol 4-MU/nmol enzyme/min
